Source: ChEMBL document CHEMBL5303300, “EUbOPEN Chemogenomics Library - Multiplex” (2023)
Several values for one entry are separate records, joined by “and”; a condition that tells them apart may be missing. Identical values can stand only once.

Test system: HEK-293T
Test: Multiplex assay against HEK293T
Type: toxicity, cell-based
Conditions: human, number of replicates 2
Outline: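 On a CQ1 microscope at 37°C and 5% CO2, live cells were imaged after compound addition. They had been stained at seeding with Hoechst33342, BioTracker Green Microtubule Cytoskeleton Dye, MitoTracker Red and Annexin V Alexa Fluor 680. CellPathfinder machine-learning gating assigned cells to Hoechst high-intensity objects or normal cells, normal cells to healthy, pyknosed or fragmented nuclei, and pyknosed cells to mitotic or apoptotic. Tubulin, mitochondrial-mass and membrane-permeability phenotypes are per cents of healthy-nucleus cells.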

[1] = 12 h, 10 µM, compound concentration 10 uM
[2] = 24 h, 10 µM, compound concentration 10 uM
[3] = 48 h, 10 µM, compound concentration 10 uM
[4] = 12 h, 1 µM, compound concentration 1 uM
[5] = 24 h, 1 µM, compound concentration 1 uM
[6] = 48 h, 1 µM, compound concentration 1 uM

## CN[C@@H]1C[C@H]2O[C@@](C)([C@@H]1OC)n1c3ccccc3c3c4c(c5c6ccccc6n2c5c31)C(=O)NC4 [STAUROSPORINE]
[1]
  Population Apoptotic (%): 56% and 55% and 68% and 63%
  Population Fragmented Nuclei (%): 20% and 14% and 21%
  Population Healthy Nuclei (%): 37% and 34% and 23% and 29%
  Population Hoechst High Intensity Objects (%): 7% and 8% and 5%
  Population Membrane Permeable-Phenotype (%): 11% and 12% and 7%
  Population Mitochondria Different-Phenotype (%): 46% and 52% and 60% and 51%
  Population Mitotic Cells (%): 43% and 44% and 31% and 36%
  Population Normal (%): 92% and 91% and 94%
  Population Pyknosed Nuclei (%): 41% and 51% and 55% and 50%
  Population Tubulin-Different-Phenotype (%): 72% and 77% and 76%
[2]
  Population Apoptotic (%): 85% and 83% and 86%
  Population Fragmented Nuclei (%): 16% and 13%
  Population Healthy Nuclei (%): 17% and 22% and 23% and 18%
  Population Hoechst High Intensity Objects (%): 12% and 8% and 10% and 7%
  Population Membrane Permeable-Phenotype (%): 10% and 7% and 6%
  Population Mitochondria Different-Phenotype (%): 45% and 63% and 62%
  Population Mitotic Cells (%): 14% and 16% and 13%
  Population Normal (%): 87% and 91% and 89% and 92%
  Population Pyknosed Nuclei (%): 66% and 64% and 63% and 65%
  Population Tubulin-Different-Phenotype (%): 58% and 59% and 76% and 79%
[3]
  Population Apoptotic (%): 90% and 89% and 87% and 81%
  Population Fragmented Nuclei (%): 13% and 11% and 10%
  Population Healthy Nuclei (%): 23% and 17% and 22% and 20%
  Population Hoechst High Intensity Objects (%): 14% and 9% and 11%
  Population Membrane Permeable-Phenotype (%): 11% and 6% and 5%
  Population Mitochondria Different-Phenotype (%): 47% and 62% and 64% and 65%
  Population Mitotic Cells (%): 9% and 10% and 12% and 18%
  Population Normal (%): 85% and 90% and 88%
  Population Pyknosed Nuclei (%): 63% and 71% and 66%
  Population Tubulin-Different-Phenotype (%): 59% and 72% and 68% and 75%

## O=C(NCc1ccc(F)cc1)N1CCN2C(=O)OC(c3ccccc3)(c3ccccc3)C2C1 (stereo not given)
[4]
  Population Apoptotic (%): 56% and 58%
  Population Fragmented Nuclei (%): 5% and 3%
  Population Healthy Nuclei (%): 82% and 77%
  Population Hoechst High Intensity Objects (%): 8% and 6%
  Population Membrane Permeable-Phenotype (%): 6% and 1%
  Population Mitochondria Different-Phenotype (%): 18% and 19%
  Population Mitotic Cells (%): 43% and 41%
  Population Normal (%): 91% and 93%
  Population Pyknosed Nuclei (%): 11% and 19%
  Population Tubulin-Different-Phenotype (%): 76% and 63%
  Total Cell Count: 761 and 454
[1]
  Population Apoptotic (%): 72% and 41%
  Population Fragmented Nuclei (%): 2%
  Population Healthy Nuclei (%): 75% and 85%
  Population Hoechst High Intensity Objects (%): 7% and 4%
  Population Membrane Permeable-Phenotype (%): 5% and 3%
  Population Mitochondria Different-Phenotype (%): 34% and 53%
  Population Mitotic Cells (%): 27% and 58%
  Population Normal (%): 92% and 95%
  Population Pyknosed Nuclei (%): 21% and 12%
  Population Tubulin-Different-Phenotype (%): 93% and 97%
  Total Cell Count: 433 and 482
[5]
  Population Apoptotic (%): 36% and 63%
  Population Fragmented Nuclei (%): 8% and 5%
  Population Healthy Nuclei (%): 83%
  Population Hoechst High Intensity Objects (%): 7% and 9%
  Population Membrane Permeable-Phenotype (%): 5% and 2%
  Population Mitochondria Different-Phenotype (%): 4% and 8%
  Population Mitotic Cells (%): 63% and 36%
  Population Normal (%): 92% and 90%
  Population Pyknosed Nuclei (%): 7% and 11%
  Population Tubulin-Different-Phenotype (%): 51% and 38%
  Total Cell Count: 1157 and 707
[2]
  Population Apoptotic (%): 70% and 54%
  Population Fragmented Nuclei (%): 2% and 4%
  Population Healthy Nuclei (%): 83% and 85%
  Population Hoechst High Intensity Objects (%): 9% and 5%
  Population Membrane Permeable-Phenotype (%): 6% and 3%
  Population Mitochondria Different-Phenotype (%): 31% and 55%
  Population Mitotic Cells (%): 29% and 45%
  Population Normal (%): 90% and 94%
  Population Pyknosed Nuclei (%): 14% and 10%
  Population Tubulin-Different-Phenotype (%): 90% and 94%
  Total Cell Count: 529 and 537
[6]
  Population Fragmented Nuclei (%): 16% and 10%
  Population Healthy Nuclei (%): 80% and 86%
  Population Hoechst High Intensity Objects (%): 9%
  Population Membrane Permeable-Phenotype (%): 8% and 3%
  Population Mitochondria Different-Phenotype (%): 0% and 1%
  Population Mitotic Cells (%): 91% and 68%
  Population Normal (%): 90%
  Population Pyknosed Nuclei (%): 2% and 3%
  Population Tubulin-Different-Phenotype (%): 30% and 21%
  Total Cell Count: 2926 and 1423
[3]
  Population Apoptotic (%): 45% and 43%
  Population Fragmented Nuclei (%): 5% and 8%
  Population Healthy Nuclei (%): 87% and 85%
  Population Hoechst High Intensity Objects (%): 6%
  Population Membrane Permeable-Phenotype (%): 6% and 10%
  Population Mitochondria Different-Phenotype (%): 39% and 15%
  Population Mitotic Cells (%): 55% and 56%
  Population Normal (%): 93%
  Population Pyknosed Nuclei (%): 6% and 5%
  Population Tubulin-Different-Phenotype (%): 93% and 82%
  Total Cell Count: 655 and 824

## CNC(=O)c1c(F)cccc1Nc1nc(Nc2cc3c(cc2OC)CCN3C(=O)CN(C)C)nc2[nH]ccc12
[4]
  Population Apoptotic (%): 62% and 55%
  Population Fragmented Nuclei (%): 4% and 2%
  Population Healthy Nuclei (%): 82% and 86%
  Population Hoechst High Intensity Objects (%): 12%
  Population Membrane Permeable-Phenotype (%): 1% and 0%
  Population Mitochondria Different-Phenotype (%): 46% and 51%
  Population Mitotic Cells (%): 37% and 44%
  Population Normal (%): 87%
  Population Pyknosed Nuclei (%): 13% and 10%
  Population Tubulin-Different-Phenotype (%): 81% and 83%
  Total Cell Count: 326 and 308
[1]
  Population Apoptotic (%): 45% and 56%
  Population Fragmented Nuclei (%): 7%
  Population Healthy Nuclei (%): 75% and 73%
  Population Hoechst High Intensity Objects (%): 44% and 47%
  Population Membrane Permeable-Phenotype (%): 4% and 2%
  Population Mitochondria Different-Phenotype (%): 66% and 59%
  Population Mitotic Cells (%): 54% and 44%
  Population Normal (%): 55% and 52%
  Population Pyknosed Nuclei (%): 17% and 19%
  Population Tubulin-Different-Phenotype (%): 94% and 93%
  Total Cell Count: 246 and 244
[5]
  Population Apoptotic (%): 40% and 83%
  Population Fragmented Nuclei (%): 9% and 7%
  Population Healthy Nuclei (%): 84% and 88%
  Population Hoechst High Intensity Objects (%): 12% and 9%
  Population Membrane Permeable-Phenotype (%): 0%
  Population Mitochondria Different-Phenotype (%): 34% and 30%
  Population Normal (%): 87% and 90%
  Population Pyknosed Nuclei (%): 5% and 4%
  Population Tubulin-Different-Phenotype (%): 81% and 79%
  Total Cell Count: 390 and 332
[2]
  Population Apoptotic (%): 37% and 38%
  Population Fragmented Nuclei (%): 6%
  Population Healthy Nuclei (%): 79% and 80%
  Population Hoechst High Intensity Objects (%): 37% and 45%
  Population Membrane Permeable-Phenotype (%): 8% and 4%
  Population Mitochondria Different-Phenotype (%): 45% and 40%
  Population Mitotic Cells (%): 62% and 61%
  Population Normal (%): 62% and 54%
  Population Pyknosed Nuclei (%): 14% and 12%
  Population Tubulin-Different-Phenotype (%): 93% and 94%
  Total Cell Count: 266 and 259
[6]
  Population Apoptotic (%): 25% and 66%
  Population Fragmented Nuclei (%): 16% and 11%
  Population Healthy Nuclei (%): 80% and 86%
  Population Hoechst High Intensity Objects (%): 21% and 30%
  Population Membrane Permeable-Phenotype (%): 1%
  Population Mitochondria Different-Phenotype (%): 4% and 8%
  Population Mitotic Cells (%): 75% and 33%
  Population Normal (%): 78% and 69%
  Population Pyknosed Nuclei (%): 2% and 1%
  Population Tubulin-Different-Phenotype (%): 63% and 69%
  Total Cell Count: 741 and 531
[3]
  Population Apoptotic (%): 57% and 71%
  Population Fragmented Nuclei (%): 9%
  Population Healthy Nuclei (%): 80% and 77%
  Population Hoechst High Intensity Objects (%): 29% and 35%
  Population Membrane Permeable-Phenotype (%): 5% and 7%
  Population Mitochondria Different-Phenotype (%): 18% and 11%
  Population Mitotic Cells (%): 42% and 28%
  Population Normal (%): 70% and 64%
  Population Pyknosed Nuclei (%): 9% and 13%
  Population Tubulin-Different-Phenotype (%): 87%
  Total Cell Count: 402 and 414
